# Source: ChEMBL document CHEMBL4715860 (J Med Chem, 2020)
# Active and inactive are the calls of the source. The rule behind the calls is not given here.
# Assays:
# [1] = AUC (0 to 8 hrs) in C57BL/6J mouse brain at 10 mg/kg, po administered once a day for 4 consecutive days by mass spectrometry based UHPLC analysis; assay type: ADME, organism-based; parameters: route oral, time 4 day, dose 10 mg/kg
# Summary of the method: (§1)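 Female C57BL/6J mice given 10 mg/kg p.o. in 20% Captisol once daily for 4 consecutive days. Plasma and brain sampled after the final dose on day 4, n = 3 per time point.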
# [2] = AUC (0 to 8 hrs) in C57BL/6J mouse plasma at 10 mg/kg, po administered once a day for 4 consecutive days by mass spectrometry based UHPLC analysis; assay type: ADME, organism-based; parameters: route oral, time 4 day, dose 10 mg/kg; summary of the method: as §1
# [3] = Cmax in C57BL/6J mouse brain at 10 mg/kg, po administered once a day for 4 consecutive days by mass spectrometry based UHPLC analysis; assay type: ADME, organism-based; parameters: route oral, dose 10 mg/kg, time 4 day; summary of the method: as §1
# [4] = Cmax in C57BL/6J mouse brain at 10 mg/kg, po administered as single dose by mass spectrometry based UHPLC analysis; assay type: ADME, organism-based; parameters: route oral, dose 10 mg/kg
# Summary of the method: (§2)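 Female C57BL/6J mice, one oral dose of 10 mg/kg in 20% Captisol; plasma and brain levels over time, n = 3 per time point (mean).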
# [5] = AUC (0 to 8 hrs) in C57BL/6J mouse brain at 10 mg/kg, po administered as single dose by mass spectrometry based UHPLC analysis; assay type: ADME, organism-based; parameters: time < 8 hr, route oral, dose 10 mg/kg; summary of the method: as §2
# [6] = Tmax in C57BL/6J mouse plasma at 10 mg/kg, po administered as single dose by mass spectrometry based UHPLC analysis; assay type: ADME, organism-based
# Summary of the method: (§3)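 Female C57BL/6J mice dosed orally at 10 mg/kg in 20% Captisol, either once or once daily for 4 days with sampling after the last dose on day 4. Plasma and brain concentrations followed over time. Tmax taken from at least 3 time points.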
# [7] = Tmax in C57BL/6J mouse brain at 10 mg/kg, po administered once a day for 4 consecutive days by mass spectrometry based UHPLC analysis; assay type: ADME, organism-based; conditions: time 4 day; summary of the method: as §3
# [8] = Elimination half life in C57BL/6J mouse brain at 10 mg/kg, po administered once a day for 4 consecutive days by mass spectrometry based UHPLC analysis; assay type: ADME, organism-based; conditions: time 4 day, read-out: beta t1/2 (converted); summary of the method: as §1
# [9] = Elimination half life in C57BL/6J mouse plasma at 10 mg/kg, po administered once a day for 4 consecutive days by mass spectrometry based UHPLC analysis; assay type: ADME, organism-based; conditions: time 4 day, read-out: beta t1/2 (converted); summary of the method: as §1
# [10] = AUC (0 to 8 hrs) in C57BL/6J mouse plasma at 10 mg/kg, po administered as single dose by mass spectrometry based UHPLC analysis; assay type: ADME, organism-based; parameters: time < 8 hr, route oral, dose 10 mg/kg; summary of the method: as §2
# [11] = system: Mus musculus; test: Protection against Tsc1-GFAP knockout induced mortality in Balb/c mouse assessed as increase in survival rate at 10 mg/kg, po administered as single dose; assay type: functional, organism-based
# [12] = Clearance in C57BL/6J mouse plasma at 10 mg/kg, po administered as single dose by mass spectrometry based UHPLC analysis; assay type: ADME, organism-based; summary of the method: as §2
# [13] = Tmax in C57BL/6J mouse brain at 10 mg/kg, po administered as single dose by mass spectrometry based UHPLC analysis; assay type: ADME, organism-based; summary of the method: as §3
# [14] = Tmax in C57BL/6J mouse plasma at 10 mg/kg, po administered once a day for 4 consecutive days by mass spectrometry based UHPLC analysis; assay type: ADME, organism-based; conditions: time 4 day; summary of the method: as §3
# [15] = Cmax in C57BL/6J mouse plasma at 10 mg/kg, po administered once a day for 4 consecutive days by mass spectrometry based UHPLC analysis; assay type: ADME, organism-based; parameters: route oral, dose 10 mg/kg, time 4 day; summary of the method: as §1
# [16] = Toxicity in Tsc1-GFAP knockout Balb/c mouse assessed as change in body weight at 10 mg/kg, po; assay type: organism-based; conditions: in vivo
# Summary of the method: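 Tsc1GFAPCKO mice dosed orally from P21 at 10, 25, 50 mg/kg or 50 mg/kg bid. Body weight tracked during the survival study; mean ± SEM.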
# [17] = system: Mus musculus; test: In vivo inhibition of mTORC1 signalling in C57BL/6J mouse assessed as reduction in RPS6 phosphorylation at S235/236 residue in cortex at 10 mg/kg, po incubated for 30 mins by Western blot analysis; assay type: functional, organism-based
# [18] = Clearance in C57BL/6J mouse plasma at 10 mg/kg, po administered once a day for 4 consecutive days by mass spectrometry based UHPLC analysis; assay type: ADME, organism-based; conditions: time 4 day; summary of the method: as §1
# [19] = Elimination half life in C57BL/6J mouse plasma at 10 mg/kg, po administered as single dose by mass spectrometry based UHPLC analysis; assay type: ADME, organism-based; conditions: read-out: beta t1/2 (converted); summary of the method: as §2
# [20] = system: Mus musculus; test: In vivo inhibition of PI3Kalpha C57BL/6J mouse assessed as increase in plasma insulin concentration at 10 mg/kg, po measured after 8 hrs by ELISA; assay type: functional, organism-based
# [21] = system: Mus musculus; test: In vivo inhibition of PI3Kalpha in C57BL/6J mouse assessed as increase in plasma glucose concentration at 10 mg/kg, po measured after 8 hrs by glucoseoxidase-peroxide coupled colorimetric assay; assay type: functional, organism-based
# [22] = Cmax in C57BL/6J mouse plasma at 10 mg/kg, po administered as single dose by mass spectrometry based UHPLC analysis; assay type: ADME, organism-based; parameters: route oral, dose 10 mg/kg; summary of the method: as §2
# [23] = Toxicity in Tsc1-GFAP knockout Balb/c mouse assessed as change in body weight at 50 to 100 mg/kg, po; assay type: organism-based; conditions: in vivo, dose 50-100 mg/kg
# [24] = system: Mus musculus; test: Protection against Tsc1-GFAP knockout induced mortality in Balb/c mouse assessed as increase in survival rate administered orally twice a day measured post last dose; assay type: functional, organism-based
# Summary of the method: (§4)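 Tsc1GFAPCKO mice (Tsc1 conditionally inactivated mainly in glia). Oral dosing from P21 at 10, 25, 50 mg/kg qd or 50 mg/kg bid, n = 7–10 per group. Controls were vehicle and a comparator at 10 mg/kg. Body weight tracked. Survival followed from P21 to death or censoring at P90, compared by log-rank test.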
# [25] = Metabolic stability in Sprague-Dawley rat hepatocytes assessed as parent compound remaining at 5 uM incubated for 3 hrs by LC-MS analysis; assay type: ADME, cell-based, Hepatocyte; conditions: read-out: Stabilty
# Summary of the method: (§5)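 Cryopreserved primary hepatocytes in suspension (CD-1 mouse, Sprague-Dawley rat, Beagle dog, human). Compound diluted from 10 mM DMSO stock to 5 μM final. Sampled at 0, 15, 60, 90 and 180 min, protein precipitated with ACN plus internal standard, supernatant analysed by LC−MS. Run in duplicate. 7-ethoxycoumarin as positive control. Hepatocyte-free medium incubations as negative control.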
# [26] = Toxicity in Tsc1-GFAP knockout Balb/c mouse assessed as survival rate administered orally once a day measured post last dose; conditions: in vivo, po, dose 50-100 mg/kg; summary of the method: as §4
# [27] = Toxicity in po dosed Balb/c nude mouse administered once daily for 14 days measured for 7 days starting from post last dose; assay type: organism-based; conditions: in vivo, time 21 day
# Summary of the method: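 Nontumor-bearing female BALB/c nude mice dosed p.o. once daily for 14 days at 100, 150 or 200 mg/kg (n = 3 each), with vehicle of 20% Captisol in water (n = 1). Body weight change followed, with animals evaluated for 7 days after dosing to set the maximum tolerated dose.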
# [28] = system: Mus musculus; test: Protection against Tsc1-GFAP knockout induced mortality in Balb/c mouse assessed as increase in survival rate at 100 mg/kg, po administered as single dose; assay type: functional, organism-based
# [29] = Metabolic stability in Beagle dog hepatocytes assessed as parent compound remaining at 5 uM incubated for 3 hrs by LC-MS analysis; assay type: ADME, cell-based, Canis lupus familiaris, Hepatocyte; conditions: read-out: Stabilty; summary of the method: as §5
# [30] = Metabolic stability in CD1 mouse hepatocytes assessed as parent compound remaining at 5 uM incubated for 3 hrs by LC-MS analysis; assay type: ADME, cell-based, Hepatocyte; conditions: read-out: Stabilty; summary of the method: as §5
# [31] = Metabolic stability in human hepatocytes assessed as parent compound remaining at 5 uM incubated for 3 hrs by LC-MS analysis; assay type: ADME, cell-based, Hepatocyte; conditions: read-out: Stabilty; summary of the method: as §5
smiles,measurement,setting,value
CO[C@H]1C[C@@H]2CC[C@@H](C)[C@@](O)(O2)C(=O)C(=O)N2CCCC[C@H]2C(=O)O[C@H]([C@H](C)C[C@@H]2CC[C@@H](OCCO)[C@H](OC)C2)CC(=O)[C@H](C)/C=C(\C)[C@@H](O)[C@@H](OC)C(=O)[C@H](C)C[C@H](C)/C=C/C=C/C=C/1C [EVEROLIMUS],AUC at 96 h,[1],640 ng·h/mL
same,AUC at 96 h,[2],42300 ng·h/mL
same,Cmax,[3],43 ng/mL
same,Cmax,[4],57 ng/mL
same,AUC(0-t) at 8 h,[5],804 ng·h/mL
same,Tmax,[6],30 min
same,Tmax,[7],4 h
same,half-life,[8],948 min
same,half-life,[9],342 min
same,AUC(0-t) at 8 h,[10],33600 ng·h/mL
same,Activity,[11],Active
same,CL/F,[12],4.6 mL/min/kg
same,Tmax,[13],24 h
same,Tmax,[14],2 h
same,Cmax,[15],3940 ng/mL
same,Activity,[16],Non-Toxic
same,inhibition,[17],inactive
same,CL/F,[18],3.75 mL/min/kg
same,half-life,[19],390 min
same,inhibition,[20],inactive
same,inhibition,[21],inactive
same,Cmax,[22],3460 ng/mL
Nc1cc(C(F)F)c(-c2nc(N3C4CCC3COC4)nc(N3C4CCC3COC4)n2)cn1,Activity,[23],Non-Toxic
same,Activity,[24],Dose-dependent effect
same,"remaining at 3 h, 5 µM",[25],> 59.9%
same,Activity,[26],Dose-dependent effect
same,MTD at 504 h,[27],150 mg/kg
same,Activity,[28],Active
same,"remaining at 3 h, 5 µM",[29],> 59.9%
same,"remaining at 3 h, 5 µM",[30],> 59.9%
same,"remaining at 3 h, 5 µM",[31],27.8%
